Experimental data from paper PMC4582152 (International Journal of Biological Sciences, 2015).

Assays:
DhelOBP21-I84N mutant = experiment: Competitive fluorescence binding assay with 1-NPN as probe, mutant I84N; design: species or system Dastarcus helophoroides
How it was run: (§1)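 Competitive displacement at pH 7.4 or pH 5.0: 2 μM recombinant protein with a standard concentration of 1-NPN, titrated with aliquots of odorant volatiles (stocks in methanol). Fluorescence is read as for the 1-NPN titration. IC50 is the competitor concentration that halves the initial fluorescence. Ki = IC50/(1+[1-NPN]/K1-NPN), using the Scatchard Kd. Three independent measurements; reported as 1/Ki*1000.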

DhelOBP21-T119N mutant = experiment: Competitive fluorescence binding assay with 1-NPN as probe, mutant T119N; design: species or system Dastarcus helophoroides; conditions: for Binding ability of mutant T119N compared with DhelOBP-WT: pH 7.4; for Binding affinity of mutant T119N compared with DhelOBP-WT: pH 5.0
How it was run: as §1

Row | SMILES | Binding affinity of mutant I84N compared with DhelOBP-WT (DhelOBP21-I84N mutant; pH 5.0) | Binding ability of mutant T119N compared with DhelOBP-WT (DhelOBP21-T119N mutant) | Binding affinity of mutant T119N compared with DhelOBP-WT (DhelOBP21-T119N mutant) | Binding affinity of mutant I84N compared with DhelOBP-WT (DhelOBP21-I84N mutant; pH 7.4)
1 | Cc1cc(C(C)(C)C)c(O)c(C(C)(C)C)c1 [Butylated hydroxytoluene, butylated hydroxytoluene] | relatively higher affinities | greater binding ability |  | 
2 | C=C1C2CCC(C2)C1(C)C (stereo not shown) [Camphene, camphene] | did not show any apparent difference | declined significantly | did not show any apparent difference | 
3 | CC12CCC(CC1=O)C2(C)C (stereo not shown) [Camphor, camphor] | did not show any apparent difference |  | did not show any apparent difference | 
4 | C=CC(=C)CCC=C(C)C [Myrcene, myrcene] |  | declined significantly |  | 
5 | CC1=CCC(=C(C)C)CC1 [Terpinolene] |  |  | relatively higher affinity | better than with DhelOBP-WT
